Reference: ChEMBL document CHEMBL1142992, “Discovery of diaryl imidazolidin-2-one derivatives, a novel class of muscarinic M3 selective antagonists (Part 1)” (J Med Chem, 2007)
Active and inactive are the calls of the source.

What was measured:
[1] = target: T1, Muscarinic acetylcholine receptor M2 (Homo sapiens) (UniProt P08172); test: Displacement of [3H]N-methyl-scopolamine from human muscarinic M2 receptor expressed in CHO K1 cells at 10 uM; assay type: cell-based
T1 sequence (whole entry): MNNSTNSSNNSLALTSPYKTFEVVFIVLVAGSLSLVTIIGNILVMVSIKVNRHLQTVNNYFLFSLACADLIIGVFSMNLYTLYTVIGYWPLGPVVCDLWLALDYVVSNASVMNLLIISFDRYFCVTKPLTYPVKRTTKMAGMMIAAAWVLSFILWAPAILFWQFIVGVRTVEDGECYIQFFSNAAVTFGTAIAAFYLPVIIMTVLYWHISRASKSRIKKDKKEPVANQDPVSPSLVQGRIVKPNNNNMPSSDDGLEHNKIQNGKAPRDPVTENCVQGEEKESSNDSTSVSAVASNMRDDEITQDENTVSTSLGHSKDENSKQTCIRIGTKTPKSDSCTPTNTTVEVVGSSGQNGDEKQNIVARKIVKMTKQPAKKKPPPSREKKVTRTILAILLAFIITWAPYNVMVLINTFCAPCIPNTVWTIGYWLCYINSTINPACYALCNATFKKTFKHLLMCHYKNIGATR

[2] = Permeability across human Caco-2 cell membrane; assay type: ADME, cell-based
How it was run: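 Caco-2 monolayers grown 21 days on polycarbonate inserts. Integrity checked by TEER (1000 Ω) and sodium fluorescein leakage. Compound at 50 µM in 1% DMSO applied apically, 2 h at 37 °C. Apical and basolateral samples measured by LC-MS/MS. Papp = CbVb/(C0·A·t).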

Cytochrome P450 2D6 = Cytochrome P450 2D6 (Homo sapiens, UniProt P10635); test: Inhibition of human CYP2D6 expressed in insect cells; assay type: ADME
How it was run: (§1)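 Insect-cell microsomes expressing human CYP1A2, 2C9, 2C19, 2D6 or 3A4, each with an isoform-specific fluorogenic substrate in 0.35 M potassium phosphate pH 7.4. […] Inhibitor serially diluted; plates prewarmed 10 min at 37 °C. Reaction stopped with acetonitrile/Tris, read by fluorescence. IC50 from nonlinear regression. Positive controls: furafylline, sulfaphenazole, tranylcypromine, quinidine, ketoconazole.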

[3] = Intrinsic clearance in human liver microsomes; assay type: ADME, Microsome
How it was run: (§2)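 Human or rat liver microsomes at 0.5 mg/mL final, preincubated with 0.5 µM test compound in phosphate buffer pH 7.4 for 10 min at 37 °C. Clearance reported as mL/min/g liver.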

Cytochrome P450 2C19 = Cytochrome P450 2C19 (Homo sapiens, UniProt P33261); test: Inhibition of human CYP2C19 expressed in insect cells; assay type: ADME; how it was run: as §1
Cytochrome P450 2C9 = Cytochrome P450 2C9 (Homo sapiens, UniProt P11712); test: Inhibition of human CYP2C9 expressed in insect cells; assay type: ADME; how it was run: as §1
Cytochrome P450 3A4 = Cytochrome P450 3A4 (Homo sapiens, UniProt P08684); test: Inhibition of human CYP3A4 expressed in insect cells; assay type: ADME; how it was run: as §1
[4] = Intrinsic clearance in rat liver microsomes; assay type: ADME, Microsome; how it was run: as §2
Cytochrome P450 1A2 = target: T2, Cytochrome P450 1A2 (Homo sapiens, UniProt P05177); test: Inhibition of human CYP1A2 expressed in insect cells; assay type: ADME; how it was run: as §1
T2 sequence (P05177 whole entry): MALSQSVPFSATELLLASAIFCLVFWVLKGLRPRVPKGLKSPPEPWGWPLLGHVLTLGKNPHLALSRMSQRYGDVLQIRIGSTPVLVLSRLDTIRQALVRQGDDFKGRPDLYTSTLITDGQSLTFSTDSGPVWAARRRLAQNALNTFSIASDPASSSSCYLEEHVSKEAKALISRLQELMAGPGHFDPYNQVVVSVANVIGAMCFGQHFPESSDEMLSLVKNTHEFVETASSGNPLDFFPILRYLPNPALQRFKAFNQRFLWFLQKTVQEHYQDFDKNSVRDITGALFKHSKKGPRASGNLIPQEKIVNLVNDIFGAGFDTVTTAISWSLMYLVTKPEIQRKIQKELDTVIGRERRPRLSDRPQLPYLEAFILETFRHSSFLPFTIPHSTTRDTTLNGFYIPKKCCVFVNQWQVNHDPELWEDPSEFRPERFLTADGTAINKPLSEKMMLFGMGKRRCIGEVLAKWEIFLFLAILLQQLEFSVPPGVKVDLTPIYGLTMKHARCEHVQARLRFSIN

[5] = target: T3, Muscarinic acetylcholine receptor M2 (Homo sapiens, UniProt P08172); test: Displacement of [3H]N-methyl-scopolamine from human muscarinic M2 receptor expressed in CHO K1 cells; assay type: cell-based
T3 sequence (P08172 whole entry): T1 sequence (whole entry)
How it was run: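 Membranes from CHO-K1 cells expressing human M2 receptor, homogenized and stored at -80 °C, resuspended in 50 mM Tris-HCl pH 7.4, 2.5 mM MgCl2, 1 mM EDTA. [3H]-N-methyl scopolamine 0.1-0.3 nM; nonspecific binding with cold N-methyl scopolamine. 10-point curves in duplicate, 60 min at room temperature, filtration through GF/B, scintillation counting.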

[6] = target: Muscarinic acetylcholine receptor M3 (Homo sapiens) (UniProt P20309); test: Displacement of [3H]N-methyl-scopolamine from human muscarinic M3 receptor expressed in CHO K1 cells at 10 uM; assay type: cell-based
[7] = target: T4, Muscarinic acetylcholine receptor M2 (Rattus norvegicus) (UniProt P10980); test: Antagonist activity at muscarinic M2 receptor in rat left atria assessed as contraction of methacholine-induced relaxation upto 0.1 uM relative to EFS; assay type: functional
T4 sequence (whole entry): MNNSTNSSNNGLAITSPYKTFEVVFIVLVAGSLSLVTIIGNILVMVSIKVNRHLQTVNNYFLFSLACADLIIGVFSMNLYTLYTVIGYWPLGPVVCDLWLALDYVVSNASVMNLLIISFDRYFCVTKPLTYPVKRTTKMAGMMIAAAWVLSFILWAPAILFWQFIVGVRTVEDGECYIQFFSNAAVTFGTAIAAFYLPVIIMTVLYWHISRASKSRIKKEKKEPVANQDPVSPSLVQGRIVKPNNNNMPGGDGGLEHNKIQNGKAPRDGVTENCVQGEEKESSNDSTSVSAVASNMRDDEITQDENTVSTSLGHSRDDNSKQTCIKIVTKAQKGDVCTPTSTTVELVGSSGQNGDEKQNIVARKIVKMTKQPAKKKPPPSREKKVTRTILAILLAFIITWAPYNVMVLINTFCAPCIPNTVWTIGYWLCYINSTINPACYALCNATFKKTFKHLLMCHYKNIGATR
How it was run: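 Female rat left atrium in Krebs-Henseleit at 33 °C, resting tension 0.5 g, eserine 1 µM present. Paced by EFS at 1 Hz, 5 ms pulses, 1.5× threshold voltage to give a stable basal force. Methacholine concentration-response curves run alone or with antagonist at 0.01-0.1 µM. Response read as delta % of basal force of contraction; mean ± SEM, n = 6-7.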

[8] = target: Muscarinic acetylcholine receptor M3 (Rattus norvegicus) (UniProt P08483); details: filed as antagonist
Muscarinic acetylcholine receptor M3 (Rattus norvegicus), sequence (P08483 whole entry, looked up): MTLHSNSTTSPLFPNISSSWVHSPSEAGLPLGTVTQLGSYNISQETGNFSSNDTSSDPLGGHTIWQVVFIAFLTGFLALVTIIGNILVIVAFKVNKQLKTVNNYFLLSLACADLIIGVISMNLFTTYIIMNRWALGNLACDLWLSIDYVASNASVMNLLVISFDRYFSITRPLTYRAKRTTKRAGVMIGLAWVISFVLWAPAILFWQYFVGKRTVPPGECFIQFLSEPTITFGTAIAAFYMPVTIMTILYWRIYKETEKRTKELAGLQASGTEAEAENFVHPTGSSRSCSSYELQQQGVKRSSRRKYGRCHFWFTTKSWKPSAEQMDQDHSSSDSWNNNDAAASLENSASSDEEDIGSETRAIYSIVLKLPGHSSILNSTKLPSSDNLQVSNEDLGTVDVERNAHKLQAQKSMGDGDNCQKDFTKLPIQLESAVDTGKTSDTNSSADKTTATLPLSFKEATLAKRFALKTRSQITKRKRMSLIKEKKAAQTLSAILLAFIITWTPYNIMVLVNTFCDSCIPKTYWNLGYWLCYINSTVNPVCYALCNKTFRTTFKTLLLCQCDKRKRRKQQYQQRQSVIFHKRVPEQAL

Cytochrome P450 2D6, sequence (P10635 whole entry, canonical isoform): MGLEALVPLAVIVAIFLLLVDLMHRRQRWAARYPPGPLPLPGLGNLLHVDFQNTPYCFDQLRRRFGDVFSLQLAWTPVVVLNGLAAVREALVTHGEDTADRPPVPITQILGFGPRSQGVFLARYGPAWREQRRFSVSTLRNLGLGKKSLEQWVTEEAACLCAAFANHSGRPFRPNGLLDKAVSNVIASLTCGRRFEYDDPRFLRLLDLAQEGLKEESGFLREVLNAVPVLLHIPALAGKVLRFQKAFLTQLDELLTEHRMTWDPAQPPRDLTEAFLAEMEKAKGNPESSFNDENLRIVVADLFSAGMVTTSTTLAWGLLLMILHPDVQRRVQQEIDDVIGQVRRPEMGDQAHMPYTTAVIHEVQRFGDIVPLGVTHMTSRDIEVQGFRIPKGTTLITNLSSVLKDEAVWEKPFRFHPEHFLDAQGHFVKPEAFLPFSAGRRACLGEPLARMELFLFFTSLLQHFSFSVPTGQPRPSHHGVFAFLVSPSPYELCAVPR
Cytochrome P450 2C9, sequence (P11712 whole entry): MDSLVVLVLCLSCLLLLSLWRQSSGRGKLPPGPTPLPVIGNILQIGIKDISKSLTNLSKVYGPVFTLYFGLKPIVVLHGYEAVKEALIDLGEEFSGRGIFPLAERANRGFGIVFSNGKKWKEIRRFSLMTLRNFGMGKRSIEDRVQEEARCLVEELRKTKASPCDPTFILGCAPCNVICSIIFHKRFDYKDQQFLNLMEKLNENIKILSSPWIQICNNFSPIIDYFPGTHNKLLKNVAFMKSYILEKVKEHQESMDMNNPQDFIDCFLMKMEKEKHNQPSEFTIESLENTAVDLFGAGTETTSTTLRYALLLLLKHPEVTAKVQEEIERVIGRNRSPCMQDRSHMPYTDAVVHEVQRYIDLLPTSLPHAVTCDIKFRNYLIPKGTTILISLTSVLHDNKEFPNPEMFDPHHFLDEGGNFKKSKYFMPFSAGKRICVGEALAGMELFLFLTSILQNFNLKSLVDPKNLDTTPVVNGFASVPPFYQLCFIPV
Cytochrome P450 2C19, sequence (P33261 whole entry): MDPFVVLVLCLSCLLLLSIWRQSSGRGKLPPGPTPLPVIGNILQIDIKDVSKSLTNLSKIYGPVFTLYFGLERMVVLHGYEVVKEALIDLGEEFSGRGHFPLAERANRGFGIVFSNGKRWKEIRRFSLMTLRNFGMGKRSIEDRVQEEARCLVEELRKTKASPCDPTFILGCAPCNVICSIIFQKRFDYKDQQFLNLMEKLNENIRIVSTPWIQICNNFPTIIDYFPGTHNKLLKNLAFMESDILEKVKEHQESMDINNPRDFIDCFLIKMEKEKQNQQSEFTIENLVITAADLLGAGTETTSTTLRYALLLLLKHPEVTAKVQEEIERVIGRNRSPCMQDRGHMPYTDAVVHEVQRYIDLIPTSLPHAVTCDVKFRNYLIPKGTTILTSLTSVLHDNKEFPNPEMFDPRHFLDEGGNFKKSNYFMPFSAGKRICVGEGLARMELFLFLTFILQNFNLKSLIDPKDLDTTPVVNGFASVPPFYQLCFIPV
Cytochrome P450 3A4, sequence (P08684 whole entry): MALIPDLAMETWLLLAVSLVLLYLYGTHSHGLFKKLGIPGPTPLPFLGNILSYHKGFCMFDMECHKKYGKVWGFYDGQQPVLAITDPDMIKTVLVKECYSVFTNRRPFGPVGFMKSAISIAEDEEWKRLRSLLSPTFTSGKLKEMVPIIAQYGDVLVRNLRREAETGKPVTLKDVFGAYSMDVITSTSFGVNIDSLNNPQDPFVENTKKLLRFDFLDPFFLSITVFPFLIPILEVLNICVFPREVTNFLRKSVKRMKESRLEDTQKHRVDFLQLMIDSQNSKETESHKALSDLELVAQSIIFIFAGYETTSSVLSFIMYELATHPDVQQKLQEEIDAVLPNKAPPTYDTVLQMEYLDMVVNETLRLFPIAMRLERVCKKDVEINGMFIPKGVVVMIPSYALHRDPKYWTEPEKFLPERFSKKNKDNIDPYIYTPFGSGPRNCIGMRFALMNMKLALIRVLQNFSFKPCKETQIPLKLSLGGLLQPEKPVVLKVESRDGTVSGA
Muscarinic acetylcholine receptor M3 (Homo sapiens), sequence (P20309 whole entry, looked up): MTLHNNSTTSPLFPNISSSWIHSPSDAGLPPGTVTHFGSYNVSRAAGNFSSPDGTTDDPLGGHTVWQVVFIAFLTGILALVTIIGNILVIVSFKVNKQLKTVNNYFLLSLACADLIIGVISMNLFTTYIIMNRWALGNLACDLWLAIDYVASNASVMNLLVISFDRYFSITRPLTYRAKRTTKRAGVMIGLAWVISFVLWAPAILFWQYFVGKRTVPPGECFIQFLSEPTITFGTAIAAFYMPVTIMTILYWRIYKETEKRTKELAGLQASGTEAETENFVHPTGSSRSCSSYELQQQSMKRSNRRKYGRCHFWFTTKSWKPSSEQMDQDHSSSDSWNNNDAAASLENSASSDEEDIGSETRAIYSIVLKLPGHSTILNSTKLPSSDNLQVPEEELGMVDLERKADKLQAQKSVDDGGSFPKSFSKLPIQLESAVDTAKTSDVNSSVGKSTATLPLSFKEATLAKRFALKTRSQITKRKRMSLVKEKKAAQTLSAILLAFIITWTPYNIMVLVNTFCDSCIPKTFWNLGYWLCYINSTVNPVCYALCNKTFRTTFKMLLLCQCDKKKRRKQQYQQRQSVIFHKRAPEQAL

O=C1NC(c2ccccc2)(c2ccccc2)CN1C1CCN(c2ccccc2)CC1
inhibition [1]: < 50%

O=C1NC(c2ccc(F)cc2)(c2ccc(F)cc2)CN1C1CCN(Cc2cccc(F)c2)CC1
Papp [2]: > 5 ×10⁻⁶ cm/s | IC50 (Cytochrome P450 2D6): 12 µM | CLint scaled [3]: 0.78 mL/min/g | IC50 (Cytochrome P450 2C19): 17.4 µM | IC50 (Cytochrome P450 2C9): 7.3 µM | IC50 (Cytochrome P450 3A4): > 100 µM | CLint scaled [4]: 1.4 mL/min/g | IC50 (Cytochrome P450 1A2): > 100 µM

COc1ccc(C2(c3ccc(OC)cc3)CN(C3CCN(Cc4ccccc4)CC3)C(=O)N2)cc1
inhibition [1]: < 50%

O=C1NC(c2ccccc2)(c2ccccc2)CN1C1CCCN(Cc2ccccc2)CC1 (stereo unspecified)
Ki [5]: 0.002 µM (antagonist)

C#CCN1CCC(N2CC(c3ccccc3)(c3ccccc3)NC2=O)CC1
inhibition [6]: < 50%

COc1ccc(CN2CCC(N3CC(c4ccccc4)(c4ccccc4)NC3=O)CC2)cc1
Ki [5]: 0.49 µM (antagonist)

N#Cc1cccc(CN2CCC(N3CC(c4ccccc4)(c4ccccc4)NC3=O)CC2)c1
inhibition [1]: < 50%

O=C1NC(c2ccccc2)(c2ccccc2)CN1C1CC2CCC(C1)N2Cc1ccccc1 (stereo unspecified)
Ki [5]: 0.065 µM (antagonist)

O=C1NC(c2ccccc2)(c2ccccc2)CN1C1CCN(Cc2cccnc2)CC1
Ki [5]: 0.302 µM (antagonist)

O=C1NC(c2ccc(F)cc2)(c2ccc(F)cc2)CN1C1CCN(Cc2ccccc2)CC1
Papp [2]: > 5 ×10⁻⁶ cm/s | IC50 (Cytochrome P450 2D6): 4.7 µM | CLint scaled [3]: 0.56 mL/min/g | IC50 (Cytochrome P450 2C19): 12.9 µM | Activity [7]: inactive | IC50 (Cytochrome P450 2C9): 7 µM | IC50 (Cytochrome P450 3A4): 91.9 µM | CLint scaled [4]: 2 mL/min/g | IC50 (Cytochrome P450 1A2): > 100 µM

COc1cccc(CN2CCC(N3CC(c4ccccc4)(c4ccccc4)NC3=O)CC2)c1
Ki [5]: 0.695 µM (antagonist)

O=C1NC(c2ccccc2)(c2ccccc2)CN1C1CCN(Cc2cc(Cl)cc(Cl)c2)CC1
inhibition [6]: < 50%

O=C1NC(c2ccccc2)(c2ccccc2)CN1C1CCN(Cc2cccc(O)c2)CC1
Ki [5]: 0.0479 µM (antagonist)

O=C1NC(c2ccccc2)(c2ccccc2)CN1C1CCN(Cc2ccccc2Cl)CC1
inhibition [1]: < 50%

O=C(c1cccc(Cl)c1)N1CCC(N2CC(c3ccccc3)(c3ccccc3)NC2=O)CC1
inhibition [6]: < 50%

O=C1NC(c2ccccc2)(c2ccccc2)CN1[C@@H]1CCN(Cc2ccccc2)C1
Ki [5]: 0.0822 µM (antagonist)

Cc1cccc(CN2CCC(N3CC(c4ccccc4)(C4CCCCC4)NC3=O)CC2)c1 (stereo unspecified)
Ki [5]: 0.166 µM (antagonist)

O=C1NC(c2cccs2)(c2cccs2)CN1C1CCN(Cc2ccccc2)CC1
Papp [2]: > 5 ×10⁻⁶ cm/s | CLint scaled [3]: 2.3 mL/min/g | CLint scaled [4]: 23.7 mL/min/g

O=C1NC(C2CCCCC2)(C2CCCCC2)CN1C1CCN(Cc2ccccc2)CC1
inhibition [6]: < 50%

O=C1NC(c2cccs2)(c2cccs2)CN1C1CCN(Cc2cccc(F)c2)CC1
Papp [2]: ≤ 1 ×10⁻⁶ cm/s | CLint scaled [3]: 0.95 mL/min/g | CLint scaled [4]: 13.8 mL/min/g

O=C1NC(c2ccc(F)cc2)(c2ccc(F)cc2)CN1C1CCN(Cc2cccc(Cl)c2)CC1
Papp [2]: < 1 ×10⁻⁶ cm/s | IC50 (Cytochrome P450 2D6): 5.3 µM | CLint scaled [3]: 0.87 mL/min/g | IC50 (Cytochrome P450 2C19): 17.7 µM | IC50 (Cytochrome P450 2C9): 4.2 µM | IC50 (Cytochrome P450 3A4): > 100 µM | CLint scaled [4]: 1.8 mL/min/g | IC50 (Cytochrome P450 1A2): > 100 µM

O=C1OC(c2ccccc2)(c2ccccc2)CN1C1CCN(Cc2ccccc2)CC1
Ki [5]: 0.908 µM (antagonist)

O=C1NC(c2ccccc2)(c2ccccc2)CN1C1CCN(Cc2ccccc2)CC1
Papp [2]: > 5 ×10⁻⁶ cm/s | CLint scaled [3]: 1.1 mL/min/g | CLint scaled [4]: 4.7 mL/min/g

O=C1NC(c2ccccc2)(c2ccccc2)CN1C1CCN(CCc2ccccc2)CC1
Ki [5]: 0.411 µM (antagonist)

O=C1NC(c2ccccc2)(c2ccccc2)CN1C1CCN(CC2CCCCC2)CC1
inhibition [1]: < 50%

O=C1NC(Cc2ccccc2)(Cc2ccccc2)CN1C1CCN(Cc2ccccc2)CC1
Ki [5]: 2.95 µM (antagonist)

O=C1NC(c2ccccc2)(c2ccccc2)CN1C1CCN(Cc2cccc(OC(F)(F)F)c2)CC1
inhibition [1]: < 50%

Cc1ccc(O)c([C@H](CCN(C(C)C)C(C)C)c2ccccc2)c1
pKb [8]: 8.86

CN1CCC(N2CC(c3ccccc3)(c3ccccc3)NC2=O)CC1
Ki [5]: 2.92 µM (antagonist)

O=C1NC(c2ccccc2)(c2ccccc2)CN1C1CCN(Cc2cccc(C(F)(F)F)c2)CC1
inhibition [1]: < 50%

O=C1NC(c2ccccc2)(C2CCCCC2)CN1C1CCN(Cc2cccc(Cl)c2)CC1 (stereo unspecified)
Ki [5]: 0.515 µM (antagonist)

O=C1NC(c2ccccc2)(c2ccccc2)CN1C1CCN(CCOc2ccccc2)CC1
Ki [5]: 0.328 µM (antagonist)

O=C1NC(c2ccccc2)(c2ccccc2)CN1C1CCN(Cc2cccc(F)c2)CC1
Ki [5]: 0.302 µM (antagonist)

O=C1NC(c2ccccc2)(c2ccccc2)CN1C1CCN(Cc2ccc(Cl)cc2)CC1
Ki [5]: 0.296 µM (antagonist)

Nc1cccc(CN2CCC(N3CC(c4ccccc4)(c4ccccc4)NC3=O)CC2)c1
Ki [5]: 0.182 µM (antagonist)

O=C1NC(c2ccccc2)(c2ccccc2)C(=O)N1C1CCN(Cc2ccccc2)CC1
inhibition [1]: < 50%

CN1C(=O)N(C2CCN(Cc3ccccc3)CC2)CC1(c1ccccc1)c1ccccc1
Ki [5]: 0.52 µM (antagonist)

COc1ccccc1CN1CCC(N2CC(c3ccccc3)(c3ccccc3)NC2=O)CC1
inhibition [1]: < 50%

O=C1N(C2CCN(Cc3ccccc3)CC2)CC(c2ccccc2)N1Cc1ccccc1 (stereo unspecified)
Ki [5]: 0.629 µM (antagonist)

O=C1NC(c2ccccc2)(c2ccccc2)CN1C1CCN(Cc2c[nH]cn2)CC1
inhibition [1]: < 50%

O=C1NC(c2ccccc2)(c2ccccc2)CN1C1CCCN(Cc2ccccc2)C1 (stereo unspecified)
inhibition [1]: < 50%

O=C1NC(c2ccccc2)(c2ccccc2)CN1C1CCN(Cc2cccs2)CC1
Ki [5]: 0.927 µM (antagonist)

O=C1NC(c2ccccc2)(c2ccccc2)CN1[C@H]1CCN(Cc2ccccc2)C1
Ki [5]: 2.27 µM (antagonist)
